Measured values from the EternaBench riboswitch data.

Tested on: MS2 coat protein
Assay: apparent Kd, MS2 coat protein; higher = weaker binding; RNA-MaP array; FMN 200 µM where present
Outline: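 Each design was made on Illumina sequencing-chip clusters by stalled E. coli RNA polymerase and titrated with SNAP-549-labelled MS2 coat protein from 0.7 or 1.5 nM, doubling to 3 µM, in the absence and then the presence of constant ligand. The buffer was 100 mM Tris-HCl pH 7.5, 80 mM KCl, 4 mM MgCl2, BSA, DTT, yeast tRNA and Tween-20. The apparent Kd is the median of filtered per-cluster fits of binding curves, with green signal normalised to red-channel RNA signal and control-cluster median Fmax.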

[1] = designed as: OFF switch for flavin mononucleotide, no ligand
[2] = ligand present: flavin mononucleotide, designed as: OFF switch for flavin mononucleotide
[3] = designed as: ON switch for flavin mononucleotide, no ligand
[4] = ligand present: flavin mononucleotide, designed as: ON switch for flavin mononucleotide

| Sequence | apparent Kd [1] | apparent Kd [2] | apparent Kd [3] | apparent Kd [4] |
| --- | --- | --- | --- | --- |
| AUAAUAAUAUAAGGAUAUACGUCACUGCGUCAGCAGUGUGGUAAGAUCACAUGAGGAUCACCCAUGUAGAAGGAUAAAUUAAAU | 12.4 nM | 9.22 nM |  |  |
| AAUAACAGAGGAUAUACUGUUUUAUGUGUUUGUUAUUUUGAACAUGAGGAUCACCCAUGUAGAAGGCUGAAUAA | 24.6 nM | 22.1 nM |  |  |
| AUUACAUGAGGAUCACCCAUGUACAGCACGUUUCAAAACAGUGAGGAUAUACGAAAUGUAGGAACGUAGAAGGCACUGGGUGCA |  |  | 98.3 nM | 34.2 nM |
| CAGCAAGUCACAGGAUAUGGUGAUGUACAUGAGGAUCACCCAUGUCCGUCUUCUCUCACAAGAUGCCAGAAGGGUGACUUCCGG |  |  | 950 nM | 135 nM |
| CGCAACAUACAGAAGGAGUUAUUGAGAGGUUUACUAGGAUAUGUUCACAUGAGGAUCACCCAUGUCGUUUGGUUUUUUGUUGCG | 18.4 nM | 11.2 nM |  |  |
| GGCCCGCGCGUGAGGAUAUGCUGAUUCUAGGAUUAGCAGAAGGCACAUGAGGAUCACCCAUGUCCAACUUGUCU | 28.6 nM | 36.1 nM |  |  |
| GGGAUAGGAGGAUAUGUUCUAGCUCACAUGAGGAUCACCCAUGUGGUGUCCGUUGGUAGCGCAGAAGGCUUACCUA | 792 nM | 662 nM |  |  |
| AAGAUGUCUUGAGGAUAUCCAAAGGAAACCGCAGGAGAAGGCAGGACAUGAGGAUCACCCAUGUUGGGUUUAAUGCGAACAUAA | 102 nM | 342 nM |  |  |
| AGCUGGUGACAGCAAGAAACUUCACAUGAGGAUCACCCAUGUAGAAGGCUGUACGGUUACCGUACAGAGGAUAUACAUUGAAGA | 5.59 nM | 8.63 nM |  |  |
| GAUUAACAUGAGGAUCACCCAUGUGAGGAUAUGGAAUGGCUCAUUGUCUGAUUUCCGUCUAGAAGGCACAUCUU | 46.7 nM | 45 nM |  |  |
| AUAUACUUCCAGAAGGCACAUGAGGAUCACCCAUGUACGUCUGACAUCGUGUGAGGAUAUGGAGCACGAACGCUAAAGCGGGCA | 7.92 nM | 21.3 nM |  |  |
| GCUGCAAAGUAAGGAUAUGCCUAGGAAACCUAGGCAGAAGGUACAUGAGGAUCACCCAUGUUAACUCAAAGAGAAUAAAGCAGC | 16.8 nM | 28.6 nM |  |  |
| AAAAAGUCAGGAUAUACAUGAGGAUCACCCAUGUAGCAUACGAAAAAGAGUGUGCAGUGUAGAAGGGACAAAAA | 27.1 nM | 25.7 nM |  |  |
| UGGACCGAGCUAUCGGUUGACUCGGAGGAUAUGACAUGAGGAUCACCCAUGUGGGAUCUAAAUUGUCAGAAGGCUGGUUCUGGG | 675 nM | 229 nM |  |  |
| AUAGGUUAAGGAGGAUAUAGAGGGAGAAGUACACAUGAGGAUCACCCAUGUAUUUAAUUAGUUUACUAGAAGGCUUAUGAUUGU |  |  | 46.6 nM | 53.8 nM |
| GAUAUGAUGUGAGGAUAUGCUGAGGAUACUUCAGCAGAAGGCACAUGAGGAUCACCCAUGUACACUUAUCAUAAAUACCAUAUC | 12.7 nM | 19 nM |  |  |
| AAAUUUAACGAAGGAUAUACUAACAUGAGGAUCACCCAUGUGUGUUUCGUGUUGCUGAAAUUCGGGUAGAAGGUCGUAUACAUA | 41 nM | 28.7 nM |  |  |
| AACUUACAUGAGGAUCACCCAUGUGAGGAUAUAUAAAUAUAUAUGUUAUUGUAUGUUUGUAGAAGGCGCGUGAU | 52.2 nM | 51.2 nM |  |  |
| GUCAGCUCGUGAGGAUAUACAACACUGCUUCGGCAGUGUAUUAAAAUAACAUGAGGAUCACCCAUGUAGAAGGCACGAGCUGAU | 5.14 nM | 6.62 nM |  |  |
| GCUGCAUAGUCAGGAUAUGCAACAUAAUAUACAAAAUAGUAUAUUAUGACAUGAGGAUCACCCAUGUAGAAGGGACUGUGCAGU | 19.3 nM | 19.9 nM |  |  |
| GACCGAUAGUCAGGAUAUGCAUGGUUAGUUGAUUACAUGAGGAUCACCCAUGUAGAAGGGACUUUGGCGAAAUCCGUGAUGCGU | 44.1 nM | 115 nM |  |  |
| AACCUAGUCAUAGGAUAUACAGGCAAAGCCAAAGUAGAAGGAUGACACAUGAGGAUCACCCAUGUGGUCCUUGAACAAAAUAAC | 27 nM | 196 nM |  |  |
| AGAAAGGCAGGAUAUACAUGAGGAUCACCCAUGUUAAGAAAGUGCGAAAGCACAAGAAGUAGAAGGGCCAAGAA | 23 nM | 21.6 nM |  |  |
| AGUUACAUGUAAGGAUAUACUAGCGAUAAGCUAGUAGAAGGUACUGUCUAUUGUAUCACUAUUAUACAUGAGGAUCACCCAUGU |  |  | 7.56 nM | 6.36 nM |
| GUGGCAUGAGGAUAUCGAGGUUAGUACAUGAGGAUCACCCAUGUUAUCCAGGUGUCGGUUCGAGAAGGCAUGGCAC | 326 nM | 302 nM |  |  |
| GUCGGAAACGACAAAAGUAGCAUAGGAGAAGGCAUGUCAAAGACAUGAGGAUCACCCAUGUAGCAUGAGGAUAUCCUAUGCUAC |  |  | 5.24 nM | 4.97 nM |
| GGCGGCGCGGGCCACCGCAGGACCAGAAGGACAUGAGGAUCACCCAUGUAGCAGAACAGGGCGGUGUAGGAUAUGGCAGGCUCG | 24.9 nM | 45.8 nM |  |  |
| GAGUAGUUGAAAGGAUAUUGAUUAUUGUAGGAUCAAGAAGGUUCUAACAUGAGGAUCACCCAUGUAGGACUAUUCCUGUGUAUC |  |  | 13 nM | 10.8 nM |
